An excerpt weighted towards active compounds, which were near 1.9% of everything screened.
697 NFkB inh: inhibitors of PMA/ionomycin-induced NF-kB reporter, 697 cells, primary screen, B-cell NF-kB inhibitor project, cell-based, luminescence, uHTS | inhibition, % at 4 µM | hit rate 0.33% among 330,000 | AID 435022, 2010 | 697 B-cell NF-kB luciferase reporter, 16 h; in the data active means inhibition above about 35%
aSyn 5UTR inh: MLPCN primary screen, SNCA 5' untranslated region. alpha-synuclein 5'UTR reporter, inhibitor activity. inhibition, % (tested at 7.5 µM). hit rate 0.82% among 300,000. AID 1813, 2009; in the data active means inhibition above about 60%;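 further: H4 neuroglioblastoma cells stably carrying SNCA 5'UTR luciferase fusion; 0% = DMSO wells and 100% = positive control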
APP transl inh: inhibitors of APP translation via 5'UTR reporter, primary screen, APP 5'UTR luciferase, SH-SY5Y cells; SH-SY5Y APP 5'UTR-luciferase reporter, luminescence; inhibition, % at 2 µM; hit rate 0.82% among 190,000; AID 1285, 2008;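 active means inhibition above a set limit, derived from the sample mean plus 3 SD, cut at about 45% in these data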
Jurkat NFkB inh: inhibitors of induced NF-kB luciferase reporter, primary screen, TCR NF-kB activation inhibitor project, cell-based, luminescence, uHTS; AID 435003, 2010; Jurkat, PMA/ionomycin-induced NF-kB luciferase reporter; inhibition, % at 4 µM; hit rate 0.53% among 330,000; in the data active means inhibition above about 50%
H9c2 TAG inh: inhibitors of triacylglycerol accumulation, primary screen, cell-based, uHTS, fluorescence, H9c2; H9c2 cells, Nile Red lipid (TAG) fluorescence; cells loaded with 200 µM oleic acid; inhibition, % at 12.5 µM; hit rate 0.66% among 230,000;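 active means pattern-corrected inhibition of lipid staining of at least 50% with the nuclear-stain viability signal not falling by more than 50%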;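 further: 0% = DMSO wells and 100% = triacsin C control wells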
Lipid droplet: inhibitors of hepatocyte lipid droplet formation, primary screen, imaging, high-throughput imaging, BODIPY stain. inhibition, % at 6.5 µM. AML12 mouse hepatocytes, oleate lipid droplets. hit rate 0.4% among 240,000;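 active means lipid droplet intensity inhibited by at least 50%, with more than 500 cells counted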
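material = mouse AML12 hepatocyte cell line, fixed after treatment | also added = 100 µM oleic acid challenge | doses = compound at 6.5 µM only | schedule = overnight exposure | technique = Image-based BODIPY and DAPI two-channel analysis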
Jurkat NFkB conf: PMA/ionomycin-induced NF-kB reporter inhibitors, Jurkat retest, confirmation, T-cell NF-kB inhibitor project, cell-based, luminescence, single concentration; Jurkat NF-kB luciferase, 16 h; inhibition, % at 4 µM; shares compounds with Jurkat NFkB inh; hit rate 27% among 2,700;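 active means inhibition reaching about 45% at 4 µM in either replicate, limit read from the data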;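 further: plate controls were PMA/ionomycin stimulated DMSO wells for no effect and unstimulated DMSO wells for full effect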
* marks the source's active call; other numbers are inactive results.

`CCCCCCCOc1ccc(OC(=O)c2cccnc2)cc1` gave 697 NFkB inh -139.2, aSyn 5UTR inh 22.6, APP transl inh -2.6, Jurkat NFkB inh 84.8*, Lipid droplet -14.8 and Jurkat NFkB conf 53.2*.
Cc1sc2ncnc(NC3CCN(Cc4ccccc4)CC3)c2c1C was read as 697 NFkB inh -11.7, aSyn 5UTR inh -25.6, APP transl inh 4.5, Jurkat NFkB inh 52.8*, H9c2 TAG inh -45.8, Lipid droplet -0.1 and Jurkat NFkB conf 43.0.
Screening Cn1c(=O)c2cc(NC(=O)Cc3cccnc3)ccc2n1-c1ccc2ccccc2c1 returned H9c2 TAG inh 6.7.
Screening CC(NCc1ccc(-c2ccccc2)cc1)C(O)c1ccccc1 (stereo unspecified) returned 697 NFkB inh -16.5, aSyn 5UTR inh -35.4, APP transl inh 4.2, Jurkat NFkB inh 54.8*, H9c2 TAG inh 23.5, Lipid droplet -63.9 and Jurkat NFkB conf 12.9.
COCCCn1c(C(=O)N2CCOCC2)cc2c(=O)n3cccc(C)c3nc21 was read as 697 NFkB inh 3.4, aSyn 5UTR inh 34.6, Jurkat NFkB inh 6.0, H9c2 TAG inh 21.6 and Lipid droplet -6.5.
`CCn1c(=O)c2c(nc3n2CC(C)CN3CCc2ccccc2)n(C)c1=O` (stereo unspecified) gave 697 NFkB inh -9.1, aSyn 5UTR inh 13.0, APP transl inh -2.1, Jurkat NFkB inh 0.5 and H9c2 TAG inh -117.1.
For Cc1ccc(C(=O)Nc2ccc(N3CCN(C)CC3)cc2)cc1 the results were 697 NFkB inh -85.8, aSyn 5UTR inh -88.2 and Jurkat NFkB inh -90.9.
`COC(=O)c1sc(N2CCN(c3ccc(Cl)cc3)CC2)nc1N` gave 697 NFkB inh -21.0, aSyn 5UTR inh -27.7, APP transl inh -33.9, Jurkat NFkB inh 60.6*, Lipid droplet 20.5 and Jurkat NFkB conf 6.9.
For CCOc1ccccc1NC(=O)CCNC(=O)C1CCN(S(=O)(=O)c2ccccc2)CC1 the results were H9c2 TAG inh 19.0.
For CC(C)Oc1ccccc1C1CC(=O)Nc2cc3c(cc21)OCO3 (stereo unspecified) the results were 697 NFkB inh 7.1, aSyn 5UTR inh 90.6*, APP transl inh 91.9*, Jurkat NFkB inh 75.8* and Jurkat NFkB conf 53.3*.
For COc1ccc(-c2c(-c3ccsc3)oc3ccc(N4CCOCC4)cc23)cn1 the results were 697 NFkB inh -1.5, aSyn 5UTR inh -22.1, Jurkat NFkB inh 7.4 and H9c2 TAG inh 1.3.
Screening CCCOc1ccc(C(=O)Nc2nc(C)c(Cc3ccc4c(c3)OCO4)s2)cc1 returned 697 NFkB inh -40.8, aSyn 5UTR inh -68.3, APP transl inh -2.9, Jurkat NFkB inh 23.1, H9c2 TAG inh 50.0 and Lipid droplet 40.8.
`CC(C)Oc1ccc(S(=O)(=O)N2CCOCC2)cc1NC(=O)C1=COCCO1` gave 697 NFkB inh 1.5, aSyn 5UTR inh -2.8, Jurkat NFkB inh 6.9 and H9c2 TAG inh 27.0.
Screening O=C(CSc1nncs1)Nc1ccc(Cl)cc1C(F)(F)F returned 697 NFkB inh 0.8, aSyn 5UTR inh -3.9, Jurkat NFkB inh 9.6 and H9c2 TAG inh 6.5.
Screening N#Cc1c(/N=C/c2ccc(Br)s2)sc2c1CCC2 returned APP transl inh -25.0, H9c2 TAG inh 16.7 and Lipid droplet -1.5.
Screening Cc1cc(C)c2nc(NNC(=O)c3ccc(S(=O)(=O)N4CCCCC4)cc3)sc2c1 returned 697 NFkB inh -27.1, aSyn 5UTR inh 45.6, APP transl inh 13.2, Jurkat NFkB inh 2.7, H9c2 TAG inh 5.4 and Lipid droplet -65.1.

Screens as filed in PubChem BioAssay.
